Source: PubChem BioAssay (several laboratories)
A selection: hits, their analogues and other compounds. The true share with any hit is near 3.5%.
PAFAH2 inh = inhibitors of human PAFAH2; Q99487; recombinant PAFAH2, FP-rhodamine activity probe, fluorescence polarization; inhibition, % at 3.39 µM; 340,000 compounds, 0.99% hits; AID 492956;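 active means inhibition above the mean over all tested compounds plus 3 SD, cut at about 30% in these data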;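 further: inhibitors block probe labeling of enzyme so polarization drops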
PAFAH1B3 FP inh = blocks human PAF acetylhydrolase 1B catalytic subunit 3; Q15102; recombinant PAFAH1B3, FP-rhodamine probe, fluorescence polarization; inhibition, % at 3.39 µM; 340,000 compounds, 0.28% hits; AID 492972;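 active means inhibition above the screen-wide average of all tested compounds plus 3 SD, cut at about 25% in these data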
Target sequence (Q15102 whole entry, looked up): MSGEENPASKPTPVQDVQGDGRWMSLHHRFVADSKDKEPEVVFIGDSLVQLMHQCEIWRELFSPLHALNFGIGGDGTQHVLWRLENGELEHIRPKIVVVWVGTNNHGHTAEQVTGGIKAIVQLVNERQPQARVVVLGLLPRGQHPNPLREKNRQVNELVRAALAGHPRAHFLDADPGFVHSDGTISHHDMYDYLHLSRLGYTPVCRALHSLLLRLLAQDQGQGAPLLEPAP
Apaf-1 inh = inhibitors of human Apaf-1 apoptosome; inhibition, % at 20 µM; 330,000 compounds, 0.71% hits; O14727; reconstituted apoptosome caspase-3 activity, DEVD-Rh110 fluorescence; active means inhibition of at least 40% at 20 µM
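Material: reconstituted apoptosome with Apaf-1, cytochrome c, caspase-9, procaspase-3, dATP. Technique: Rh110 fluorescence intensity. Buffer or medium: pH 7.5 Hepes buffer with CHAPS, BSA, DTT. Times: 30 min plus 50 min, RT.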
PREPL inh = inhibitors of human prolyl oligopeptidase-like enzyme PREPL. Q4J6C6. recombinant PREPL, fluorescence polarization activity-based probe. 320,000 compounds, 0.68% hits. inhibition, % at 5.96 µM. AID 2751; in the data active means inhibition above about 43%
PAFAH1B2 inh = blocks human PAF acetylhydrolase 1b catalytic subunit 2 | inhibition, % at 3.39 µM | P68402 | 340,000 compounds, 1.2% hits | recombinant PAFAH1B2, FP-rhodamine activity probe, fluorescence polarization;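 active means inhibition above the mean of all tested compounds plus 3 SD, cut at about 24% in these data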
Target sequence (P68402 whole entry, looked up): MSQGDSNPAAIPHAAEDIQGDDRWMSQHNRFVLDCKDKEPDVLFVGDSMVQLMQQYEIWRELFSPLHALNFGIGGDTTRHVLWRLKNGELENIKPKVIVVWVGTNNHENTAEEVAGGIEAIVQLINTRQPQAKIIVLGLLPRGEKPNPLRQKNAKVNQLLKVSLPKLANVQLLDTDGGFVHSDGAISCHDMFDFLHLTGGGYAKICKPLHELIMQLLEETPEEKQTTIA
pPAFAH FP inh = pPAFAH (human) enzyme inhibition | recombinant pPAFAH, FP-rhodamine probe fluorescence polarization | inhibition, % at 3.39 µM | 330,000 compounds, 1.5% hits | AID 463082;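 active means inhibition above the mean inhibition across the screen plus 3 SD, cut at about 25% in these data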;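 further: inhibitors block binding of the rhodamine activity-based probe so polarization drops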
Apaf-1 inh conf = confirmation of Apaf-1 inhibitors. shares compounds with Apaf-1 inh. reconstituted apoptosome, caspase-3 DEVD-Rh110 fluorescence. inhibition, % at 20 µM. 1,800 compounds, 25% hits. AID 504614;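 active means mean inhibition of at least 40% at 20 µM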
Rh110 interf inh = counter-screen for Apaf-1 inhibitors: fluorescence interference | shares compounds with Apaf-1 inh | Rh110 fluorescence interference, quenched caspase reaction | activation (fluorescence interference), % at 20 µM | 1,800 tested, under 10 active;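 active means signal rise of 40% or more at 20 µM, treated as a fluorescence artifact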
Fluor interf inh = Apaf-1 inhibitor counter-screen fluorescence artifact. shares compounds with Apaf-1 inh. fluorescence interference counterscreen, Apaf-1 assay format. IC50, µM. 460 tested, under 10 active; call rule not given here
A number is an active result; i = inactive; nt = no result given.

SMILES | PAFAH2 inh | PAFAH1B3 FP inh | Apaf-1 inh | PREPL inh | PAFAH1B2 inh | pPAFAH FP inh | Apaf-1 inh conf | Rh110 interf inh | others
Cc1nn2c3c(cnc2c1-c1ccccc1)C(=O)CCC3 | i | i | i | i | i | i | nt | nt
CCc1noc(C)c1C(=O)N1CCN(S(=O)(=O)c2c(C)cc(C)cc2C)CC1 | i | i | 57 | i | i | i | i | i
Cc1cc(C)c(C2=Nn3c(C)nnc3SC2C)cc1C (centres undefined) | i | i | i | i | i | i | nt | nt
COc1ccccc1N1C(=O)N(C(C)=O)C2C1Nc1ccccc1N2C (centres undefined) | i | i | 83 | i | i | i | i | i
Cc1ccc(S(=O)(=O)N(C)C)cc1NC(=S)Nc1cccc2ccccc12 | i | i | 93 | i | i | i | i | i
NS(=O)(=O)c1ccc(-c2ccc(C=C3C(=O)c4ccccc4C3=O)o2)cc1 | i | i | i | i | i | i | nt | nt
CCN(CC)CCNC(=O)c1ccc(NC(=O)C2CC(=O)N(CCc3ccc(OC)c(OC)c3)C2)cc1 (centres undefined) | i | i | 47 | i | i | i | i | i
Cc1ccc(NC(=O)CN(C)C(=O)c2ccc3[nH]c4c(c3c2)CC(C)CC4)cc1 (centres undefined) | i | i | 59 | i | 48 | i | 45 | i | Fluor interf inh=i
Cc1ccc2c(c1)c(=O)c1c3n2CCN(C(=O)CCl)C3CC1 (centres undefined) | i | i | 64 | i | i | i | i | i
COc1ccccc1/C=C1/C(=O)N(c2ccccc2)N=C1C | i | i | 92.5 | i | i | i | i | i
Cc1ccc(N2CCN(S(=O)(=O)c3cccs3)CC2C)cc1 (centres undefined) | i | i | 62 | i | i | i | i | i
COCc1ccc(CN2CCC(C(=O)Nc3cccc(-c4cccc(Cl)c4)c3)CC2)o1 | i | i | 49.3 | i | i | i | i | i
Cc1cc2cc(CNC(=O)c3ccc(S(=O)(=O)N4CCCCC4)cc3)ccc2n1C | i | i | 53.3 | i | i | 31.2 | i | i
COc1ccc(N(CC(=O)NCC2CCCO2)S(=O)(=O)c2ccccc2)cc1OC (centres undefined) | i | i | i | i | i | i | nt | nt
CC1(C(=O)Nc2cccc3ccccc23)CC1(Br)Br (centres undefined) | i | i | 56 | i | i | i | i | i
O=C1C=C(N2CCCCC2)c2ccccc2C1=O | nt | nt | 98 | i | nt | i | 100 | i | Fluor interf inh=i
COc1ccc2c(c1)OC1(C)CC2C(C(=O)c2ccccc2OC)C(=O)N1 (centres undefined) | i | i | i | i | i | i | nt | nt
CCCCCc1cc(=O)oc2c(C(CCN3CCCC(C)C3)c3ccc(OC)cc3)c(OC)cc(OC)c12 (centres undefined) | i | i | 66 | i | i | i | i | i
COc1ccc(N2CCN(Cc3nc4scc(-c5ccccc5)c4c(=O)[nH]3)CC2)cc1 | i | i | 44.2 | i | i | i | i | i
CC(C)N(C(=O)[C@H]1C[C@H](CC(=O)NCc2ccco2)C(=O)N2CCc3c([nH]c4cc(-c5ccco5)ccc34)[C@]12C)C(C)C | i | i | i | nt | i | i | nt | nt
O=C(C1=C[C@@H](C2CC2)C[C@@H](OCCCCO)O1)N1CCN(Cc2ccc3c(c2)OCO3)CC1 | i | i | i | i | i | i | nt | nt
CC[C@H](C)Cc1cn([C@@H](CCCCN)C(=O)NCCCCCCCCCCC(=O)N2CCNCC2)nn1 | i | i | 46 | i | i | i | i | i
Cc1ccc(S(=O)(=O)N2CCN(c3nc(CN4CCCC4)nc4sc(C)c(C)c34)CC2)cc1 | i | i | 48 | i | i | i | i | i
CC1(c2ccc(Cl)c(Cl)c2)NC(=S)N2C1NC(=S)N2c1ccccc1 (centres undefined) | i | i | i | i | i | i | nt | nt
Cc1ccc(C)c(NC(=S)NNC(=O)c2csc3c2CCCC3)c1 | i | i | i | i | i | i | nt | nt
SMILES | PAFAH2 inh | PAFAH1B3 FP inh | Apaf-1 inh | PREPL inh | PAFAH1B2 inh | pPAFAH FP inh | Apaf-1 inh conf | Rh110 interf inh | others
CCc1ccc(N(C(=O)CNC(=O)c2ccco2)C(C(=O)NC2CCCC2)c2cccnc2)cc1 (centres undefined) | i | i | i | i | i | i | nt | nt
CC(C)Cn1c(N)c(C(=O)COC(=O)C2CCCCC2)c(=O)n(C)c1=O | i | i | 42.7 | i | i | i | i | i
CCOc1cc(OCC)cc(C(=O)O)c1 | i | i | i | i | i | i | nt | nt
COc1ccc(-n2nc3cc(N)c(Br)cc3n2)cc1 | i | i | 69 | i | i | i | i | i
CCCCCc1cc(=O)oc2c(C(CCN3CCCC3)c3cc(OC)c(OC)c(OC)c3)c(OC)cc(OC)c12 (centres undefined) | i | i | 50 | i | i | i | i | i
COc1ccc(C(=O)Nc2nc3c(s2)Cc2cc(OC)ccc2-3)cc1 | i | i | 97 | i | i | i | 59 | i | Fluor interf inh=i
c1ccc2c(C[C@@H]3CNCCN3CCC34CC5CC(CC(C5)C3)C4)cccc2c1 | i | i | 65.7 | i | i | i | i | i
CCOc1ccc(C2NCCc3cc(OC)c(OC)cc32)cc1OC (centres undefined) | i | i | i | i | i | i | nt | nt
COc1cc(O)c(C(CCN2CCCCC2)c2cc(OC)c(OC)c(OC)c2)c(OC)c1 (centres undefined) | i | i | i | i | i | i | nt | nt
O=C(Nc1ccc(-c2cccc(F)c2)cc1)C1CCCN(Cc2ccccn2)C1 (centres undefined) | i | i | 40.1 | i | i | i | i | i
CCOC(=O)c1cccc(NC(=O)c2cc(C)nn2-c2ccccc2)c1 | i | i | i | i | i | i | nt | nt
O=C(O)CCC(=O)N1CCc2cc(S(=O)(=O)NC3CCCC3)ccc21 | i | i | i | i | i | i | nt | nt
COc1cc(/C=C2/C(=O)N(c3ccc(Br)cc3)N=C2C)cc(OC)c1OC | i | i | 93.5 | nt | i | nt | i | i
CN(CC(=O)NCc1ccccc1)CC(=O)Nc1ccc(Cl)c(C(F)(F)F)c1 | i | i | 52.7 | i | i | i | i | i
C=CCOc1c(Cl)cc(CNc2ccc(N(C)C)cc2)cc1OC | i | i | 64 | i | i | 25 | i | i
O=C(NC(=S)N1CCN(c2nc(-c3ccccc3)cs2)CC1)c1cccnc1 | i | i | i | i | i | i | nt | nt
CCOC(=O)c1c(C)n(-c2ccc(C)cc2)c2c(CC(C)=O)c(Br)c(OC)c(O)c12 | i | i | i | i | i | i | nt | nt
Cc1ccc(S(=O)(=O)N2CCN(C(=O)C3Cc4ccccc4CN3C(=O)c3ccco3)CC2)cc1 (centres undefined) | i | i | i | i | i | i | nt | nt
O=C(Nc1ccc2nsnc2c1)N1CCCCC1 | i | i | 72.7 | i | i | i | i | i
COc1ccccc1NC(=O)Cn1nc(Cc2cccnc2)c2ccccc2c1=O | i | i | i | i | i | i | nt | nt
Cc1cccn2c(=O)c(C(=O)NCCCN3CC(C)CC(C)C3)c(O)nc12 (centres undefined) | i | i | i | i | i | i | nt | nt
Cc1noc(C)c1COc1ccc(C(=O)N2CCC(C)CC2)cc1 | i | i | i | i | i | i | nt | nt
CC1=C(C)C(OCCBr)N(c2cc(O)c(Cl)cc2F)C1=O (centres undefined) | i | i | i | i | i | i | nt | nt
